Experimental data from paper PMC4617824 (Cancer research, 2014).
Each block holds one molecule with its values, some of them ahead of it.

How the values were obtained:
[1] = target: 14-3-3ν (UniProt Q04917); assay: TR-FRET titration; conditions: reference: unphosphorylated T44 peptide; sites T44
[2] = system: phosphorylated levels of GST-Cables1 (endogenous Akt); type: cell-based; conditions: for block of IGF-1-induced enhancement of GST-Cables1 phosphorylation: 10 μM inhibitor 1 h, then 100 ng/ml IGF 15 min, serum-starved cells
[3] = system: Akt phosphorylation at T473 (Akt pT473); assay: A549 xenograft tumors: Akt phosphorylation; type: in vivo, lung cancer A549 xenograft mouse model; conditions: compared with vehicle, Figure S1
[4] = system: phosphorylation of Cables1 at T44 and T150; assay: A549 xenograft tumors: Cables1 phosphorylation; type: in vivo, lung cancer A549 xenograft mouse model; conditions: Figure S1
[5] = system: Cables1 binding to 14-3-3 (GST-Cables1 / His-14-3-3γ); conditions: COS7 lysates expressing GST-Cables1 and His-14-3-3γ, 0.5 h, room temperature
Method in brief: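 COS7 cells co-expressing His-14-3-3γ and GST-Cables1 were lysed. Lysates were incubated 0.5 h at room temperature with calf intestinal phosphatase, with phosphatase inhibitors (5 mM Na4P2O7, 5 mM NaF, 5 mM Na3VO4), or untreated. His-14-3-3γ complexes were captured on nickel-charged resin (2 h, 4°C), washed, and eluted by boiling in SDS sample buffer. GST-Cables1 was detected by Western blot.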

Chain of UniProt Q04917 (Q04917 whole entry, looked up): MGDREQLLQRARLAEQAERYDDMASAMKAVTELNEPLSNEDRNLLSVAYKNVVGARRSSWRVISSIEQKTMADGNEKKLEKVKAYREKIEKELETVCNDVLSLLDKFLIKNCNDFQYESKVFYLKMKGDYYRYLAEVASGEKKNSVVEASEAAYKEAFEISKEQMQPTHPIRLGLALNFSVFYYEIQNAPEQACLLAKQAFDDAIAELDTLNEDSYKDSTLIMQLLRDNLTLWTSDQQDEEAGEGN

binding against the reference [1]: stronger
Molecule: Cables1 (from UniProt Q8TDN4-2) pT44 peptide

Molecule: IGF-1: IGF-1, Sigma-Aldrich
phosphorylated levels of GST-Cables1 ([2]; 100 ng/ml IGF, 15 min, cells serum-starved 24 h, GST pull-down, Western blot): markedly enhanced

Molecule: O=c1cc(N2CCOCC2)oc2c(-c3ccccc3)cccc12 [LY294002]
block of IGF-1-induced enhancement of GST-Cables1 phosphorylation [2]: totally blocked

Molecule: O.O=C(O)C(F)(F)F.O=c1[nH]c2ccccc2n1C1CCN(Cc2ccc(-c3nc4cc5[nH]cnc5cc4nc3-c3ccccc3)cc2)CC1 [AKT1/2 inhibitor]
block of IGF-1-induced enhancement of GST-Cables1 phosphorylation [2]: totally blocked

Molecule: CC(C)n1nc(-c2ccc3oc(N)nc3c2)c2c(N)ncnc21 [INK128]
Akt pT473 level in tumors [3]: reduced
phosphorylation of Cables1 at T44 in tumors ([4]; pT44, compared with vehicle): decreased
phosphorylation of Cables1 at T150 in tumors ([4]; pT150, compared with vehicle): decreased

Cables1 binding to 14-3-3 after CIP treatment [5]: reduced
B1: CIP: calf intestinal phosphatase (protein, UniProt P19111 20-506, looked up)
Intestinal-type alkaline …: LVPVEEEDPAFWNRQAAQALDVAKKLQPIQTAAKNVILFLGDGMGVPTVTATRILKGQMNGKLGPETPLAMDQFPYVALSKTYNVDRQVPDSAGTATAYLCGVKGNYRTIGVSAAARYNQCKTTRGNEVTSVMNRAKKAGKSVGVVTTTRVQHASPAGAYAHTVNRNWYSDADLPADAQMNGCQDIAAQLVNNMDIDVILGGGRKYMFPVGTPDPEYPDDASVNGVRKRKQNLVQAWQAKHQGAQYVWNRTALLQAADDSSVTHLMGLFEPADMKYNVQQDHTKDPTLQEMTEVALRVVSRNPRGFYLFVEGGRIDHGHHDDKAYMALTEAGMFDNAIAKANELTSELDTLILVTADHSHVFSFGGYTLRGTSIFGLAPSKALDSKSYTSILYGNGPGYALGGGSRPDVNDSTSEDPSYQQQAAVPQASETHGGEDVAVFARGPQAHLVHGVEEETFVAHIMAFAGCVEPYTDCNLPAPTTATSIPD
